From PubChem BioAssay
SIAE inh – human SIAE inhibitors, primary screen, biochemical, fluorescence polarization, FP-Rh probe, 1536-well HTS | SIAE FP-Rh probe binding | inhibition, % at 9.66 µM | 370,000 compounds, 0.69% hits | AID 1053197, 2014;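 active = inhibition above a cutoff: mean of compounds within the control limits plus 3 SD of those, cut at about 17% in these data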
mABHD4 FP – ABHD4 inhibitors, primary screen, biochemical, fluorescence polarization, mouse; 370,000 compounds, 0.54% hits; inhibition, % at 8.92 µM; AID 720543, 2013; purified mABHD4, FP-Rh probe fluorescence polarization; (Lyso)-N-acylphosphatidylethanolamine lipase (Mus musculus), Q8VD66;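 active = inhibition exceeding the mean over every tested compound plus 3 SD, cut at about 30% in these data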
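Assay system: wild-type mouse ABHD4 protein; compound: single nominal dose of 8.92 µM, 0.89% DMSO final; schedule: 45 min + 60 min at 25 °C; measured by: FP readout, ex 525 nm / em 598 nm; evaluation: % inhibition of FP-Rh probe binding versus controls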
HTRA1 inhibitor – HTRA1 serine protease inhibitors, primary screen, biochemical, fluorescence polarization, HTS. Q92743. inhibition, % at 5.96 µM. 340,000 compounds, 0.5% hits. recombinant HTRA1, FP-rhodamine activity-based probe; in the data active = inhibition above about 36%
Target sequence (Q92743 whole entry, looked up): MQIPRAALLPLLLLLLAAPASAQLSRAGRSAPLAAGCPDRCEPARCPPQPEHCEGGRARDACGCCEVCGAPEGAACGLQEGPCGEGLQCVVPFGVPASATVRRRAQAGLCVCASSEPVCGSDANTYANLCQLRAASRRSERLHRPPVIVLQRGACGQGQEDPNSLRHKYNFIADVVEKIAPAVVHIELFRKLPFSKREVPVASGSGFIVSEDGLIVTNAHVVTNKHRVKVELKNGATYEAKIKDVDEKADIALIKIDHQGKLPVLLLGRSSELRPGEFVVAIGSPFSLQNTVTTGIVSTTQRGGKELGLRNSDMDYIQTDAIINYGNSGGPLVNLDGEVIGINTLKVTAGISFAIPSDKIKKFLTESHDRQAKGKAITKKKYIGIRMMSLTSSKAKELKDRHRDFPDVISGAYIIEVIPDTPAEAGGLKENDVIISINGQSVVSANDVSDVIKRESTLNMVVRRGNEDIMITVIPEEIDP
TCR-CD3 inh – inhibitors of human TCR-CD3 interaction, primary screen, biochemical, fluorescence, TAMRA-labeled TCR probe | inhibition, % at 9.4 µM | 360,000 compounds, 0.37% hits | T-cell receptor (TCR);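 also: recombinant mutant TCR 2C K166C tagged with TAMRA read by polarization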
rCAG binder – binders of r(CAG) RNA repeats, primary screen, biochemical, fluorescence. r(CAG) RNA repeat, TO-PRO-1 dye displacement fluorescence. 370,000 compounds, 1.3% hits. inhibition, % at 3 µM;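 active = inhibition above the plate cutoff, the mean of all test compounds on that plate plus 3 SD, cut at about 35% in these data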;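 also: higher means more dye released from RNA so lower well fluorescence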
BSA TAMRA ctr – compounds interfering with TAMRA-BSA probe, counter-screen for TCR-CD3 interaction inhibitor project, biochemical, fluorescence, TAMRA-labeled BSA; 1,200 compounds, 10% hits; inhibition, % at 9.4 µM; AID 652035, 2013; shares compounds with TCR-CD3 inh; TAMRA-labeled BSA probe fluorescence counterscreen; in the data active = inhibition above about 23%
TCR-CD3 conf – TCR-CD3 interaction inhibitors, retest, confirmation, biochemical, fluorescence, TAMRA-labeled TCR probe; shares compounds with TCR-CD3 inh; TAMRA-labeled TCR probe fluorescence binding assay; inhibition, % at 9.4 µM; 1,200 compounds, 48% hits; AID 652036, 2013
rCAG binder conf – small molecules binding CAG repeat RNA – biochemical, fluorescence, confirmation; shares compounds with rCAG binder; r(CAG) RNA repeat, TO-PRO-1 dye displacement fluorescence; inhibition, % at 3 µM; 4,300 compounds, 70% hits; AID 652065, 2013;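 active = inhibition above a per-plate cutoff, the mean inhibition of sample wells plus 3 SD, cut at about 35% in these data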;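 also: loss of TO-PRO-1 fluorescence as compound displaces dye from 1x1 AA loop RNA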
dCAG dye counter – displacement of TO-PRO-1 from CAG DNA duplex, counter-screen for rCAG RNA repeat binder project, biochemical, fluorescence, TO-PRO-1 dye, d(CAG) DNA oligo. shares compounds with rCAG binder. d(CAG) DNA oligo TO-PRO-1 dye displacement. inhibition, % at 3 µM. 4,300 compounds, 94% hits. AID 652068, 2013;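 active = inhibition above its plate's cutoff, the mean test-well inhibition plus 3 SD, cut at about 4.8% in these data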;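 also: hits displace the dye from DNA and so lower well fluorescence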
mABHD4 conf – ABHD4 inhibitors, retest, confirmation, biochemical, fluorescence polarization, mouse | shares compounds with mABHD4 FP | inhibition, % at 8.92 µM | purified mABHD4, FP-Rh probe fluorescence polarization | AID 720658, 2013 | 1,800 compounds, 55% hits;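 active = mean inhibition across replicates above the hit cutoff set in the primary screen, cut at about 30% in these data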
Of the large screens only hits and unclear results are named; the others gave an inactive call (follow-up assays come after a bar, where shown); ! = not active in a repeat. In the library only some 2.5% were active in any assay of this set; here they are far more common. Rule as the data show it, unless noted: active = inhibition above about 19%; inactive = the rest.

Cc1cc(=O)[nH]c2cc(O)ccc12	none
COc1cc(OC)c2cc(C(=O)N/N=C/c3cccc(OC)c3O)[nH]c2c1	mABHD4 FP 31.6, TCR-CD3 inh 23.5 | BSA TAMRA ctr inactive | TCR-CD3 conf inactive | mABHD4 conf 58.0
O=C(O)c1ccccc1C1=Nc2ccc(O)cc2Oc2cc(O)ccc21	mABHD4 FP 30.2, TCR-CD3 inh 34.1 | BSA TAMRA ctr 57.4 | TCR-CD3 conf 46.5 | mABHD4 conf 61.2
Cc1ccc(-n2c(O)c(/C=N/NC(=O)C3COc4ccccc4O3)c3ccccc3c2=O)cc1 (stereo unspecified)	TCR-CD3 inh 20, rCAG binder 82 | BSA TAMRA ctr inactive | TCR-CD3 conf 34 | rCAG binder conf 75 | dCAG dye counter 38
Cc1ccc(N=C2C(=O)Nc3ccccc32)cc1	none
CCCCCC(=O)Nc1cc(S(=O)(=O)N2CCCCC2)ccc1N1CCCCC1	none
Cc1ccc(O)c(-c2cc(C(=O)Nc3ccc(S(=O)(=O)Nc4nccc(C)n4)cc3)[nH]n2)c1	TCR-CD3 inh 59.6, rCAG binder 58.9 | BSA TAMRA ctr inactive | TCR-CD3 conf 31.8 | rCAG binder conf 48.5 | dCAG dye counter 17.4
O=C1c2ccc3c4c(ccc(c24)C(=O)N1CCCCO)C(=O)N(CCCCO)C3=O	mABHD4 FP 37.9, TCR-CD3 inh 33.5 | BSA TAMRA ctr 40.0 | TCR-CD3 conf 25.5 | mABHD4 conf inactive
COc1ccc(NC(=O)c2ccc(=O)oc2)cc1	none
CC(=O)N(CCOc1ccccc1)CCOc1ccccc1	none
CC1C(=O)N(Cc2cn(CCC3OCCO3)nn2)CCS(=O)(=O)N1Cc1ccc(-c2ccc(Cl)c(Cl)c2)cc1 (stereo unspecified)	none
O=c1c(-c2c(O)cc(O)c3c(=O)cc(-c4ccc(O)cc4)oc23)c(-c2ccc(O)cc2)oc2cc(O)cc(O)c12	TCR-CD3 inh 31, rCAG binder 49 | BSA TAMRA ctr inactive | TCR-CD3 conf 23 | rCAG binder conf 36 | dCAG dye counter 16
CCOc1ccc(-c2nnc3ccc(SC(C)C)nn23)cc1	none
O=c1ccc2cc3c([nH]c4ccc(Br)cc43)oc-2c1O	SIAE inh 64, mABHD4 FP 60, HTRA1 inhibitor 62, TCR-CD3 inh 38, rCAG binder 100 | BSA TAMRA ctr inactive | TCR-CD3 conf inactive | rCAG binder conf 92 | dCAG dye counter 68
O=C1/C(=C/C=C/c2ccco2)SC(=S)N1NS(=O)(=O)c1ccccc1	mABHD4 FP 45.8, TCR-CD3 inh 22.1, rCAG binder 89.3 | BSA TAMRA ctr inactive | TCR-CD3 conf 20.8 | rCAG binder conf 87.3 | dCAG dye counter 61.4 | mABHD4 conf inactive
O=C(N/N=C/C1CC=CCC1)c1ccccc1O (stereo unspecified)	none
Cc1csc(=Nc2c(C)n(C)n(-c3ccccc3)c2=O)n1Cc1ccccc1	none
COCCCNC(=O)c1ccc2c3c(onc13)-c1ccccc1C2=O	none (no result: SIAE inh, mABHD4 FP, TCR-CD3 inh, rCAG binder)
CC1=CN2C(=N)/C(=C/c3ccc([N+](=O)[O-])o3)C(=O)N=C2S1	TCR-CD3 inh 72, rCAG binder 53 | BSA TAMRA ctr inactive | TCR-CD3 conf inactive | rCAG binder conf inactive | dCAG dye counter 15
CN(c1ccccc1)S(=O)(=O)c1ccc(NC(=O)CC(=O)c2ccccc2)cc1	mABHD4 FP 32.4, TCR-CD3 inh 56.2 | BSA TAMRA ctr inactive | TCR-CD3 conf inactive | mABHD4 conf inactive
CCOC(=O)c1sc(NC(=O)CCCCl)nc1C	none
Oc1ccc(/C=N/n2c(COc3ccccc3)n[nH]c2=S)cc1O	mABHD4 FP 35.9, TCR-CD3 inh 31.8 | BSA TAMRA ctr inactive | TCR-CD3 conf 21.9 | mABHD4 conf inactive
C=CCSc1nnc(NC(=O)c2nc(SCC)ncc2Cl)s1	none (no result: SIAE inh, mABHD4 FP, TCR-CD3 inh, rCAG binder)
O=C1[C@@H]2CSCN2C(=O)CN1Cc1c(F)cccc1Cl	none
CC(=O)OCCNc1cc(N2CCN(C)CC2)c2noc3c2c1C(=O)c1ccccc1-3	mABHD4 FP 32.5, TCR-CD3 inh 23.8 | BSA TAMRA ctr inactive | TCR-CD3 conf inactive | mABHD4 conf inactive
O=C(N/N=C/c1cc([N+](=O)[O-])cc([N+](=O)[O-])c1O)/C(=C\c1cccs1)NC(=O)c1ccccc1	TCR-CD3 inh 47, rCAG binder 68 | BSA TAMRA ctr inactive | TCR-CD3 conf 45 | rCAG binder conf 84 | dCAG dye counter 53
COc1ccc2c(n1)Sc1nc3ccccc3nc1N2	mABHD4 FP 31.7, TCR-CD3 inh 48.3 | BSA TAMRA ctr inactive | TCR-CD3 conf inactive | mABHD4 conf inactive
CCN(c1ccccc1)S(=O)(=O)c1cc(NC(=O)C2CC2)ccc1Cl	none
C[n+]1cc2c3c(ccc2c2ccc4cc5c(cc4c21)OCO5)OCO3	SIAE inh 19.0, mABHD4 FP 68.1, TCR-CD3 inh 20.3 (no result: HTRA1 inhibitor) | BSA TAMRA ctr inactive | TCR-CD3 conf 23.7 | mABHD4 conf 70.7
c1ccc2c(c1)ncc1cccn12	none
NC(=O)c1sc2nc3c(c(-c4ccco4)c2c1N)CCC3	mABHD4 FP 30.1, TCR-CD3 inh 19.4, rCAG binder 42.5 | BSA TAMRA ctr inactive | TCR-CD3 conf inactive | rCAG binder conf inactive | dCAG dye counter inactive | mABHD4 conf inactive
NC1=NC(=O)/C(=C\c2ccco2)S1	mABHD4 FP 31.0, TCR-CD3 inh 23.2, rCAG binder 36.9 | BSA TAMRA ctr inactive | TCR-CD3 conf inactive | rCAG binder conf inactive | dCAG dye counter 5.7 | mABHD4 conf inactive
C[c-]1[c-](C)[c-](C)[c-](C)[c-]1C.[Fe].c1cc2nccc(N3CCCC3)[c-]2c1 (stereo unspecified)	mABHD4 FP 32.6!, TCR-CD3 inh 48.8 | BSA TAMRA ctr inactive | TCR-CD3 conf 19.2! | mABHD4 conf 30.5
